Screening data (PubChem)
MrgX1 antag: antagonists of human MrgX1 receptor. MRGX1-HEK293 calcium flux, Fluo-4, BAM8-22 antagonism; hits give low values. B-score at 10 µM. 310,000 tested, 1.3% active. AID 588676;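 active means calcium-response B-score plate-corrected more than 3 library SD below zero, starting fluorescence within 5 deviations, no agonist response on first addition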;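 further: peak minus trough fluorescence over baseline after final BAM8-22 challenge near maximal dose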
Target sequence (Q96LB2 whole entry, looked up): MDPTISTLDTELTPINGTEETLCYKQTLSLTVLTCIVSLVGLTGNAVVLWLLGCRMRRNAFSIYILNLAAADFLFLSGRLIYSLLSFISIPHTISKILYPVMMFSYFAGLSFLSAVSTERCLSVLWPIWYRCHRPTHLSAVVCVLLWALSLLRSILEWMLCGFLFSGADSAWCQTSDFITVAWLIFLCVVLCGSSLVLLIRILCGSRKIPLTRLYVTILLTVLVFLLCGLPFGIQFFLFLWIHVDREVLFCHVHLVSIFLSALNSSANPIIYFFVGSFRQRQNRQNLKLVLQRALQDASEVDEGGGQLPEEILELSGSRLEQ
MrgX1 agonist: activates human MrgX1 receptor signaling | 310,000 tested, 0.44% active | Q96LB2 | MrgX1-HEK293 cells, Fluo-4 calcium fluorescence, agonist mode; hits give high values | B-score at 10 µM;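 active means calcium response B-score plate-corrected fluorescence ratio at least 3 library SD, with starting fluorescence B-score inside 5 SD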
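Test system: HEK293 cells stably expressing human MrgX1 receptor; Input: fifteen thousand cells per well; Dosing: compound delivered in addition one of three; Schedule: overnight seeding, then 1 h dark dye loading; Technique: Fluo-4 NW calcium fluorescence; Measure: B-scored fluorescence response ratio; Controls: positive and negative controls per plate.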
RGS4 inh: human RGS4 inhibition | P49798 | B-score at 10 µM | 310,000 tested, 0.45% active | AID 463165 | HEK293 M3R/RGS4 inducible, Fluo-4 calcium flux; hits give high values; triggered by carbachol at its EC20;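 active means B-score, a plate-corrected calcium signal, over three deviations above library mean, with baseline fluorescence within five deviations of library mean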;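 further: RGS4 expression induced by doxycycline in cells with stable M3 receptor; B-score is computed from the integrated fluorescence ratio over baseline after carbachol; higher B-score means a larger calcium signal and so more RGS4 inhibition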
Target sequence (P49798 whole entry, looked up): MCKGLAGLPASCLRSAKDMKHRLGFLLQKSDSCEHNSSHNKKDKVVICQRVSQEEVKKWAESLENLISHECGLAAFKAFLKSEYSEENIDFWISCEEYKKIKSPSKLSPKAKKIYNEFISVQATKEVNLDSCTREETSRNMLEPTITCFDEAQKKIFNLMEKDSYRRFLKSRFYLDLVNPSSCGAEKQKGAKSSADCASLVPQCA
MrgX1 allo act: allosterically activates human MrgX1 receptor signaling. B-score at 10 µM. 310,000 tested, 0.63% active. MrgX1-HEK293, Fluo-4 calcium flux, FDSS; hits give high values. AID 588675. Q96LB2;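 active means plate-corrected calcium response at least 3 library SD above typical, normal starting fluorescence, not activating the receptor alone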;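 further: compound read alongside a low EC10 to EC30 dose of BAM8-22 agonist; peak minus trough fluorescence over baseline measured at the second addition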
RGS4 act: RGS4 potentiation or activation. 310,000 tested, 0.92% active. AID 463111. B-score at 10 µM. HEK293 M3R/inducible RGS4, carbachol calcium flux Fluo4; hits give low values;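 active means B-score of the integrated calcium signal more than 4 SD below the library mean, with starting fluorescence not abnormally high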;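 further: negative B-score means reduced calcium response which marks RGS4 activation or potentiation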
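test system = HEK293 cells with stable M3R and inducible RGS4 | schedule = recording 10 s baseline at 1 Hz, 100 s post-agonist | technique = Fluo4-AM (2 µM) calcium-flux fluorescence, kinetic read | measure = Agonist-evoked peak-minus-minimum fluorescence over baseline, integrated ratio, B score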
MrgX1 ant reconf: human MrgX1 receptor antagonism, re-confirmation screen; shares compounds with MrgX1 antag; 2,300 tested, 19% active; remaining BAM8-22 calcium response % of control (hits give low values), % at 10 µM; MrgX1-HEK293, BAM8-22 calcium flux, Fluo-4; hits give low values;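 active means remaining agonist calcium response no higher than 100% minus 3 SD of agonist-only control wells, with starting fluorescence near control levels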;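 further: agonist BAM8-22 given at a near maximal EC90 to ECmax level; peak minus minimum fluorescence divided by baseline after agonist addition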
HEK293 Ca flux: activity in parental HEK293 cells lacking MrgX1; shares compounds with MrgX1 antag; Fluo-4 calcium fluorescence, FDSS; fluorescence ratio F(max-min)/F0 at 10 µM; 4,000 tested, 2% active; AID 624111;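 active means duplicate-averaged calcium fluorescence ratio at least three times the standard deviation of buffer wells, a nonspecific response in parental cells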
HEK293 Ca counter: MrgX1 allosteric activator counter-screen hit in parental HEK293 cells; fluorescence ratio F(max-min)/F0 at 10 µM; parental HEK293 calcium flux, Fluo-4 fluorescence ratio; hits give high values; shares compounds with MrgX1 antag; AID 624114; 4,000 tested, 0.4% active;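 active means calcium fluorescence ratio, averaged over duplicates, at least 3 SD of the buffer-well ratio, meaning a nonspecific response in receptor-free cells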;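 further: untransfected parental HEK293 lacking MrgX1 used as counterscreen for MrgX1 allosteric activators; fluorescence change taken during the second addition on a kinetic imager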
HEK293 Ca cntr2: MrgX1 activator counter-screen hit in parental HEK293 cells | fluorescence ratio F(max-min)/F0 at 10 µM | Fluo-4 calcium fluorescence (FDSS); hits give high values | 4,000 tested, 8.7% active | shares compounds with MrgX1 antag;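 active means calcium fluorescence ratio at least three times the spread of buffer wells, meaning a non-specific response in parental cells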
The depositor's hits bear a star; i = inactive; . = no result given. The list is not random: actives were taken first. Their share in the collection is about 3.5%.

SMILES	MrgX1 antag	MrgX1 agonist	RGS4 inh	MrgX1 allo act	RGS4 act	MrgX1 ant reconf	HEK293 Ca flux	HEK293 Ca counter	HEK293 Ca cntr2
Cc1c(NC(=O)c2ccc(NC(=O)C3CC3)cc2)cccc1C(=O)O	i	i	i	i	i	.	.	.	.
S=C(Nc1ccccc1)Nc1ccc(Br)cc1	-7.3*	i	i	i	i	69%*	i	i	i
Cc1ccc(C(=O)N2CCOCC2)c(F)c1F	i	i	i	i	i	.	.	.	.
CC1CCCC(NC(=O)COC(=O)Cc2ccsc2)C1C (stereo unspecified)	i	i	i	i	i	.	.	.	.
CCOc1ccc(N(CC(=O)NC2CCCC2)S(=O)(=O)c2c(C)noc2C)cc1	-4.8*	i	i	i	i	65%*	i	i	i
C=CCn1c(CNc2ccc(C)cc2)nnc1SCC(=O)N/N=C/c1ccc(O)cc1	i	i	i	i	i	.	.	.	.
CCCC1C(C#N)=C(N)Oc2n[nH]c(C(C)(C)C)c21 (stereo unspecified)	-5.1*	i	i	i	i	i	i	i	i
Cc1ccc(NCc2ccccc2O)cc1	i	i	i	i	i	.	.	.	.
O=C(Nc1ccc(Cl)cc1)[C@@H]1[C@@H]2C(=O)N(c3ccc(Cl)cc3)C(=O)[C@@H]2[C@H]2C=CC=NN21	i	i	i	i	i	.	.	.	.
O=C(O)c1ccccc1NS(=O)(=O)c1cccc(-n2sc3ccccc3c2=O)c1	-6.3*	i	i	i	i	44%*	i	i	i
CCOCCCNC(=S)N1CCN(c2nc(-c3ccc(F)cc3)cs2)CC1	-6.4*	i	i	i	i	71%*	i	i	i
C=CCn1c(O)c(CN2CCOCC2)c(C)c(C#N)c1=O	-6.4*	i	i	i	i	i	i	i	i
COc1ccccc1NC(=O)c1c(N=Cc2ccccc2O)cnn1C	i	i	i	i	i	.	.	.	.
Cc1ccc(S(=O)(=O)NC2c3cccc4cccc(c34)C2Sc2n[nH]c(N)n2)cc1 (stereo unspecified)	i	i	i	i	i	.	.	.	.
NN1C(=O)/C(=C2/Sc3ccccc3N2CCCS(=O)(=O)O)SC1=S	i	i	i	i	i	.	.	.	.
COc1ccc(-c2csc(NC(=O)CSc3nc4ccccc4c(=O)[nH]3)n2)cc1	i	i	i	i	i	.	.	.	.
CCn1c(COc2cccc(OC)c2)nnc1SCC(=O)Nc1cccc(OC)c1	i	i	i	i	i	.	.	.	.
CCC1Oc2ccccc2N(CC(=O)NC2CC2)C1=O (stereo unspecified)	i	i	i	i	i	.	.	.	.
COc1cc(C=Nc2ccccc2C(=O)Nc2ccccc2)cc(OC)c1OC	-5.5*	i	i	i	i	i	i	i	i
COCCCNCC(O)C(F)(F)F (stereo unspecified)	i	i	i	i	i	.	.	.	.
CCCN(C(=O)COc1ccc(Cl)cc1Cl)c1c(N)n(Cc2ccccc2)c(=O)[nH]c1=O	i	i	i	i	i	.	.	.	.
CCN(CC)c1ccc2c(Cl)c(Br)c(=O)oc2c1	-14*	i	i	i	i	i	0.037*	i	i
